Data as given in PMC11966289 (ACS Omega, 2025).

What was measured:
[1] = In vitro cytotoxicity, Neutral Red assay; format: cell-based; settings: African green monkey, Vero cells
[2] = system: P. falciparum (W2 strain); assay: In vitro antiplasmodial activity; format: cell-based; settings: Plasmodium falciparum, W2, 72 h, read-out: P. falciparum (W2 strain) IC50
Method in brief: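 Infected erythrocytes (2% hematocrit, 2% parasitemia) in RPMI 1640 with 60 μg/mL amikacin and 10% human serum, exposed to serially diluted test compound under 90% N2/5% CO2/5% O2 at 37 °C for 72 h. Parasite LDH measured with Malstat reagent (30 min, room temperature), then NBT/PES (1 h, dark), stopped with 5% acetic acid, absorbance 650 nm. Triplicates; chloroquine/artemisinin and DMSO controls; IC50 from dose–response.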

[3] = system: P. falciparum (D6 strain); assay: In vitro antiplasmodial activity; format: cell-based; settings: Plasmodium falciparum, D6, 72 h, read-out: P. falciparum (D6 strain) IC50
P. berghei = assay: In vivo antiplasmodial evaluation in the P. berghei-mouse malaria model; set-up: species or system P. berghei (Swiss Webster Hsd:ND4 mice); settings: for % Parasitemia suppression day 5 / % Parasitemia suppression day 7 / MST (mean survival time) / cure (mice without parasitemia until day 28) / survival (animals survived on day 28/total): oral gavage, mice; for parasitemia suppression: day not given
[4] = 33.33 mg/kg dose, oral gavage once daily days 0, 1, 2

Row | SMILES | IC50 at 48 h [1] | IC50 [2] [µM] | IC50 [3] [µM] | other results
1 | COc1cccc2c1C(=O)c1c(O)c3c(c(O)c1C2=O)C[C@@](O)(C(=O)CO)C[C@@H]3O[C@H]1C[C@H](N)[C@H](O)[C@H](C)O1 [doxorubicin, reference compound] | 8.6 ± 0.4 µM |  |  | 
2 | Cc1cc(N2CCN(CCNc3ccnc4cc(Cl)ccc34)CC2)nc(N2CCCCC2)n1 [Compound 7a, 7-Chloro-N-(2-(4-(6-methyl-2-(piperidin-1-yl)pyrimidin-4-yl)piperazin-1-yl)ethyl) quinolin-4-amine] | > 4.76 mg/L | 0.04 | 0.032 | 
3 | Cc1cc(N2CCN(CCCNc3ccnc4cc(Cl)ccc34)CC2)nc(N2CCCC2)n1 [Compound 7i, 7-Chloro-N-(3-(4-(6-methyl-2-(pyrrolidin-1-yl)pyrimidin-4-yl)piperazin-1-yl)propyl) quinolin-4-amine] | > 4.76 mg/L | 0.019 | 0.012 | % Parasitemia suppression day 5 (P. berghei; 11.1 mg/kg × 3 days): 100.00%; % Parasitemia suppression day 7 (P. berghei; 11.1 mg/kg × 3 days): 100.00%; MST (mean survival time) (P. berghei; 11.1 mg/kg × 3 days): 27 days; cure (mice without parasitemia until day 28) (P. berghei; 11.1 mg/kg × 3 days): 3/5; survival (animals survived on day 28/total) (P. berghei; 11.1 mg/kg × 3 days): 4/5; % Parasitemia suppression day 5 (P. berghei; 33.3 mg/kg × 3 days): 100.00%; % Parasitemia suppression day 7 (P. berghei; 33.3 mg/kg × 3 days): 100.00%; MST (mean survival time) (P. berghei; 33.3 mg/kg × 3 days): 28 days; cure (mice without parasitemia until day 28) (P. berghei; 33.3 mg/kg × 3 days): 5/5; survival (animals survived on day 28/total) (P. berghei; 33.3 mg/kg × 3 days): 5/5; parasitemia suppression (P. berghei; [4]): 100%; % Parasitemia suppression day 5 (P. berghei; 100 mg/kg × 3 days): 100.00%; % Parasitemia suppression day 7 (P. berghei; 100 mg/kg × 3 days): 100.00%; MST (mean survival time) (P. berghei; 100 mg/kg × 3 days): 22.8 days; survival (animals survived on day 28/total) (P. berghei; 100 mg/kg × 3 days): 5/5; parasitemia suppression (P. berghei; at all doses (11.1, 33.3, and 100.0 mg/kg)): 100%
4 | Cc1cc(N2CCN(CCNc3ccnc4cc(Cl)ccc34)CC2)nc(N2CCSCC2)n1 [Compound 7c, 7-Chloro-N-(2-(4-(6-methyl-2-thiomorpholinopyrimidin-4-yl)piperazin-1-yl)ethyl) quinolin-4-amine] | > 4.76 mg/L | 0.064 | 0.038 | 
5 | Cc1cc(N2CCN(CCNc3ccnc4cc(Cl)ccc34)CC2)nc(Cl)n1 [Compound 6a, 7-Chloro-N-(2-(4-(2-chloro-6-methylpyrimidin-4-yl)piperazin-1-yl)ethyl)quinolin-4-amine] | > 4.76 mg/L | 0.5 | 0.079 | 
6 | Clc1ccc2c(NCCCN3CCN(c4ccnc(Cl)n4)CC3)ccnc2c1 [Compound 6c, 7-Chloro-N-(3-(4-(2-chloropyrimidin-4-yl)piperazin-1-yl)propyl)quinolin-4-amine] | > 4.76 mg/L | 0.42 | 0.073 | 
7 | Cc1cc(N2CCN(CCCNc3ccnc4cc(Cl)ccc34)CC2)nc(N2CCSCC2)n1 [Compound 7h, 7-Chloro-N-(3-(4-(6-methyl-2-thiomorpholinopyrimidin-4-yl)piperazin-1-yl)propyl) quinolin-4-amine] | > 4.76 mg/L | 0.05 | 0.018 | 
8 | Cc1cc(N2CCN(CCNc3ccnc4cc(Cl)ccc34)CC2)nc(N2CCCC2)n1 [Compound 7d, 7-Chloro-N-(2-(4-(6-methyl-2-(pyrrolidin-1-yl)pyrimidin-4-yl)piperazin-1-yl)ethyl) quinolin-4-amine] | > 4.76 mg/L | 0.02 | 0.013 | 
9 | CCN(CC)CCCC(C)Nc1ccnc2cc(Cl)ccc12 (stereo not shown) [CQ, Chloroquine, reference compound] | > 4.76 mg/L | 0.853 | 0.06 | % Parasitemia suppression day 5 (P. berghei; 33.3 mg/kg × 3 days): 100.00%; % Parasitemia suppression day 7 (P. berghei; 33.3 mg/kg × 3 days): 100.00%; MST (mean survival time) (P. berghei; 33.3 mg/kg × 3 days): 28 days; cure (mice without parasitemia until day 28) (P. berghei; 33.3 mg/kg × 3 days): 2/5; survival (animals survived on day 28/total) (P. berghei; 33.3 mg/kg × 3 days): 5/5
10 | CCN1CCN(c2nccc(N3CCN(CCCNc4ccnc5cc(Cl)ccc45)CC3)n2)CC1 [Compound 7p, 7-Chloro-N-(3-(4-(2-(4-ethylpiperazin-1-yl)pyrimidin-4-yl)piperazin-1-yl)propyl) quinolin-4-amine] | > 4.76 mg/L | 0.02 | 0.013 | 
11 | Clc1ccc2c(NCCCN3CCN(c4ccnc(N5CCOCC5)n4)CC3)ccnc2c1 [Compound 7m, 7-Chloro-N-(3-(4-(2-morpholinopyrimidin-4-yl)piperazin-1-yl)propyl)quinolin-4-amine] | > 4.76 mg/L | 0.034 | 0.02 | 
12 | Clc1ccc2c(NCCCN3CCN(c4ccnc(N5CCCCC5)n4)CC3)ccnc2c1 [Compound 7l, 7-Chloro-N-(3-(4-(2-(piperidin-1-yl)pyrimidin-4-yl)piperazin-1-yl)propyl)quinolin-4-amine] | > 4.76 mg/L | 0.031 | 0.014 | 
13 | Clc1ccc2c(NCCCN3CCN(c4ccnc(N5CCSCC5)n4)CC3)ccnc2c1 [Compound 7n, 7-Chloro-N-(3-(4-(2-thiomorpholinopyrimidin-4-yl)piperazin-1-yl)propyl)quinolin-4-amine] | > 4.76 mg/L | > 9.83 | 4.08 | 
14 | CCN1CCN(c2nc(C)cc(N3CCN(CCNc4ccnc5cc(Cl)ccc45)CC3)n2)CC1 [Compound 7e, 7-Chloro-N-(2-(4-(2-(4-ethylpiperazin-1-yl)-6-methylpyrimidin-4-yl)piperazin-1-yl)ethyl)quinolin-4-amine] | > 4.76 mg/L | 0.016 | 0.021 | % Parasitemia suppression day 5 (P. berghei; 11.1 mg/kg × 3 days): 94.31%; % Parasitemia suppression day 7 (P. berghei; 11.1 mg/kg × 3 days): 41.53%; MST (mean survival time) (P. berghei; 11.1 mg/kg × 3 days): 21.4 days; cure (mice without parasitemia until day 28) (P. berghei; 11.1 mg/kg × 3 days): 0/5; survival (animals survived on day 28/total) (P. berghei; 11.1 mg/kg × 3 days): 2/5; % Parasitemia suppression day 5 (P. berghei; 33.3 mg/kg × 3 days): 100.00%; % Parasitemia suppression day 7 (P. berghei; 33.3 mg/kg × 3 days): 100.00%; MST (mean survival time) (P. berghei; 33.3 mg/kg × 3 days): 28 days; cure (mice without parasitemia until day 28) (P. berghei; 33.3 mg/kg × 3 days): 5/5; survival (animals survived on day 28/total) (P. berghei; 33.3 mg/kg × 3 days): 5/5; parasitemia suppression (P. berghei; [4]): 100%; % Parasitemia suppression day 5 (P. berghei; 100 mg/kg × 3 days): 100.00%; % Parasitemia suppression day 7 (P. berghei; 100 mg/kg × 3 days): 100.00%; MST (mean survival time) (P. berghei; 100 mg/kg × 3 days): 28 days; cure (mice without parasitemia until day 28) (P. berghei; 100 mg/kg × 3 days): 5/5
15 | CCN1CCN(c2nc(C)cc(N3CCN(CCCNc4ccnc5cc(Cl)ccc45)CC3)n2)CC1 [Compound 7j, 7-Chloro-N-(3-(4-(2-(4-ethylpiperazin-1-yl)-6-methylpyrimidin-4-yl)piperazin-1-yl)propyl)quinolin-4-amine] | > 4.76 mg/L | 0.02 | 0.019 | 
16 | Cc1cc(N2CCN(CCCNc3ccnc4cc(Cl)ccc34)CC2)nc(Cl)n1 [Compound 6b, 7-Chloro-N-(3-(4-(2-chloro-6-methylpyrimidin-4-yl)piperazin-1-yl)propyl)quinolin-4-amine] | > 4.76 mg/L | 0.2 | 0.066 | 
17 | Cc1cc(N2CCN(CCCNc3ccnc4cc(Cl)ccc34)CC2)nc(N2CCOCC2)n1 [Compound 7g, 7-Chloro-N-(3-(4-(6-methyl-2-morpholinopyrimidin-4-yl)piperazin-1-yl)propyl) quinolin-4-amine] | > 4.76 mg/L | 0.043 | 0.015 | 
18 | Cc1cc(N2CCN(CCCNc3ccnc4cc(Cl)ccc34)CC2)nc(N2CCN(C)CC2)n1 [Compound 7k, 7-Chloro-N-(3-(4-(6-methyl-2-(4-methylpiperazin-1-yl)pyrimidin-4-yl)piperazin-1-yl)propyl)quinolin-4-amine] | > 4.76 mg/L | 0.022 | 0.019 | 
19 | Cc1cc(Cl)nc(N2CCN(CCNc3ccnc4cc(Cl)ccc34)CC2)n1 [Compound 5a, 7-Chloro-N-(2-(4-(4-chloro-6-methylpyrimidin-2-yl)piperazin-1-yl)ethyl)quinolin-4-amine] | > 4.76 mg/L | 0.21 | 0.07 | 
20 | C[C@@H]1CC[C@H]2[C@@H](C)C(=O)O[C@@H]3O[C@@]4(C)CC[C@@H]1[C@]32OO4 [ART, artemisinin, reference compound] | > 4.76 mg/L | 0.0281 | 0.019 | 
21 | Cc1cc(Cl)nc(N2CCN(CCCNc3ccnc4cc(Cl)ccc34)CC2)n1 [Compound 5b, 7-Chloro-N-(3-(4-(4-chloro-6-methylpyrimidin-2-yl)piperazin-1-yl)propyl)quinolin-4-amine] | > 4.76 mg/L | 0.35 | 0.1 | 
22 | Cc1cc(N2CCN(CCNc3ccnc4cc(Cl)ccc34)CC2)nc(N2CCOCC2)n1 [Compound 7b, 7-Chloro-N-(2-(4-(6-methyl-2-morpholinopyrimidin-4-yl)piperazin-1-yl)ethyl) quinolin-4-amine] | > 4.76 mg/L | 0.049 | 0.095 | 
23 | Clc1ccc2c(NCCCN3CCN(c4nccc(Cl)n4)CC3)ccnc2c1 [Compound 5c, 7-Chloro-N-(3-(4-(4-chloropyrimidin-2-yl)piperazin-1-yl)propyl)quinolin-4-amine] | > 4.76 mg/L | 0.23 | 0.062 | 
24 | CN1CCN(c2nccc(N3CCN(CCCNc4ccnc5cc(Cl)ccc45)CC3)n2)CC1 [Compound 7q, 7-Chloro-N-(3-(4-(2-(4-methylpiperazin-1-yl)pyrimidin-4-yl)piperazin-1-yl)propyl) quinolin-4-amine] | > 4.76 mg/L | 0.017 | 0.014 | 
25 | Cc1cc(N2CCN(CCCNc3ccnc4cc(Cl)ccc34)CC2)nc(N2CCCCC2)n1 [Compound 7f, 7-Chloro-N-(3-(4-(6-methyl-2-(piperidin-1-yl)pyrimidin-4-yl)piperazin-1-yl)propyl) quinolin-4-amine] | > 4.76 mg/L | 0.034 | 0.015 | 
